In ChEMBL document CHEMBL3112447, “Discovery of 1-methyl-1H-imidazole derivatives as potent Jak2 inhibitors” (J Med Chem, 2014):
Activity calls are given as the source filed them. The rule behind the calls is not given here.

Assays:
UKE1 = test: Antitumor activity against human UKE1 cells xenografted in po dosed SCID mouse assessed as tumor growth inhibition administered bid for 14 days; assay type: functional, organism-based
How it was run: (§1)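 UKE-1 cells mixed with matrigel implanted subcutaneously in female SCID mice. On day 15, mice randomized at a mean tumor volume of about 150 mm³. Oral gavage twice daily at 3 or 10 mg/kg, or vehicle, for 14 days. Tumor volume and body weight tracked through the dosing phase.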

Mus musculus [1] = test: In vivo inhibition of Jak2 in mouse transfected with mouse BA/F3 cells expressing TEL-Jak2 assessed as inhibition of STAT5 phosphorylation at 3 mg/kg, po after 6 hrs by Western blotting analysis; assay type: functional; details: BaF3, 6 h
How it was run: (§2)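 Mice bearing BaF3 TEL-JAK2 cells given a single oral dose of 3, 5 or 10 mg/kg and sacrificed at various times after dosing. Spleen lysates probed for phospho-STAT5 and total STAT5 by Western blot, and pSTAT5 inhibition assessed.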

Mus musculus [2] = test: In vivo inhibition of Jak2 in mouse transfected with mouse BA/F3 cells expressing TEL-Jak2 assessed as inhibition of STAT5 phosphorylation at 10 mg/kg, po after 6 hrs by Western blotting analysis; assay type: functional, organism-based; design: dose 10 mg/kg; details: BaF3; how it was run: as §2
[3] = target: Non-receptor tyrosine-protein kinase TYK2 (Mus musculus) (UniProt Q9R117); test: (§3) Inhibition of Tyk2 in mouse BA/F3 cells expressing TEL-Tyk2 assessed as inhibition of STAT5 phosphorylation by Western blotting analysis; assay type: cell-based; details: BaF3
[4] = target: Non-receptor tyrosine-protein kinase TYK2 (Mus musculus, UniProt Q9R117); test: as §3; assay type: cell-based; details: baf3
[5] = target: Tyrosine-protein kinase JAK3 (Mus musculus) (UniProt Q62137); test: (§4) Inhibition of Jak3 in mouse BA/F3 cells expressing TEL-Jak3 assessed as inhibition of STAT5 phosphorylation by Western blotting analysis; assay type: cell-based; details: BaF3
[6] = target: Tyrosine-protein kinase JAK3 (Mus musculus, UniProt Q62137); test: as §4; assay type: cell-based, BaF3
[7] = Cytotoxicity against mouse BA/F3 cells expressing TEL-Jak3 after 72 hrs by MTS assay; assay type: functional; details: BaF3, 72 h
How it was run: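 BaF3 cells transfected with the kinase domain of Jak1, Jak3 or Tyk2 (TEL fusions). Growth inhibition measured as the counter-screen for cellular selectivity.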

[8] = target: Casein kinase II subunit alpha (Homo sapiens, UniProt P68400); test: Inhibition of human recombinant 6 X His-tagged full length CK2alpha expressed in insect sf21 cells using CK2tide as substrate after 20 mins by fluorescence assay
LIM domain kinase 1 = LIM domain kinase 1 (Homo sapiens, UniProt P53667); test: Inhibition of human LIMK1
How it was run: (§5)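 Panel of 82 kinases. Radiometric filter-binding assay with ATP at or near Km. Compound tested at 0.01, 0.10 and 1.0 μM. Values expressed as minimum possible fold selectivity against Jak2.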

[9] = target: High affinity nerve growth factor receptor (Homo sapiens, UniProt P04629); test: Inhibition of human TrkA; how it was run: as §5
[10] = target: T1, Tyrosine-protein kinase JAK3 (Homo sapiens, UniProt P52333); test: Inhibition of human JAK3; how it was run: as §5
T1 sequence (P52333 whole entry): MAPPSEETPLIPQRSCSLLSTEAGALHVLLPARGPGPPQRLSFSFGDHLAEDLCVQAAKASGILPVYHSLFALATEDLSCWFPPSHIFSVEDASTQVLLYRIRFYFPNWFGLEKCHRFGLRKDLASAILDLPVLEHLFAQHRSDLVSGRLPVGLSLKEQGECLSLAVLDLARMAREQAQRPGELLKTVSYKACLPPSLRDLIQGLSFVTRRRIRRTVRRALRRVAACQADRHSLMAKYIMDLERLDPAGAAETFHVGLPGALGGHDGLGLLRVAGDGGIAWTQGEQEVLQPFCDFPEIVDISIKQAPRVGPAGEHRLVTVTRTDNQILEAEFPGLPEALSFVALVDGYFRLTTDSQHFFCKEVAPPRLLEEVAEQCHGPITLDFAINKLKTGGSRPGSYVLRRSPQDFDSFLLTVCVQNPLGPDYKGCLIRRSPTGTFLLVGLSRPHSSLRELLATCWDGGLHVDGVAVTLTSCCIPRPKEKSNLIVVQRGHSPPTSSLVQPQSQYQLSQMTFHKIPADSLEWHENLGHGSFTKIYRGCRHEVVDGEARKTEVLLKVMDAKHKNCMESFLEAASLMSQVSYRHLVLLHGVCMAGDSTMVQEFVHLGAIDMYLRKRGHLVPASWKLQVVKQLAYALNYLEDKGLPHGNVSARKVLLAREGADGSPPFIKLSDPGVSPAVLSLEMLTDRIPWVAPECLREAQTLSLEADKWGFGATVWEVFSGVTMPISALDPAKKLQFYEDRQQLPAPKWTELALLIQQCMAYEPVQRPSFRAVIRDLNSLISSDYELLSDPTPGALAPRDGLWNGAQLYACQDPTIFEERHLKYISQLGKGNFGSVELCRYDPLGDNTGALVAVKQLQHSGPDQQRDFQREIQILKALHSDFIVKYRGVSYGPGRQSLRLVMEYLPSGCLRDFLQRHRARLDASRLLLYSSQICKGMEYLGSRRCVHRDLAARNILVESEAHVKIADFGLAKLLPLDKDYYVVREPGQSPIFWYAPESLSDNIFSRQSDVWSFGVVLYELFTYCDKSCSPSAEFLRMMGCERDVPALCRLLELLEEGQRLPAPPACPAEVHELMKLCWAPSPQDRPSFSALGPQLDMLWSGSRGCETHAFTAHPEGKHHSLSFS

[11] = target: Tyrosine-protein kinase ABL1 (Homo sapiens, UniProt P00519); test: Inhibition of human Abl; how it was run: as §5
[12] = target: Tyrosine-protein kinase Fgr (Homo sapiens, UniProt P09769); test: Inhibition of human Fgr; how it was run: as §5
[13] = target: Vascular endothelial growth factor receptor 2 (Homo sapiens, UniProt P35968); test: Inhibition of human KDR; how it was run: as §5
[14] = Volume of distribution at steady state in beagle dog at 2.5 mg/kg, iv; assay type: ADME, organism-based, Canis lupus familiaris; design: dose 2.5 mg/kg, route intravenous; details: in vivo, read-out: Vdss
How it was run: (§6)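 Male beagle dogs. Oral dose 10 mg/kg in 0.1% HPMC, pH 2. IV dose 2.5 mg/kg in 20% TEG/D5W. […] Clearance, Vdss, half-life and oral bioavailability (F%) derived from the plasma profiles.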

Canis familiaris = test: AUC (0 to 12 hrs) in beagle dog at 10 mg/kg, po; assay type: ADME, organism-based, Canis lupus familiaris, Plasma; design: time < 12 hr, dose 10 mg/kg, route oral; details: in vivo; how it was run: as §6
[15] = Half life in Wistar rat at 10 mg/kg, po and 3 mg/kg, iv; assay type: ADME, organism-based; details: in vivo
How it was run: (§7)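 Rat pharmacokinetics. Oral dose 10 mg/kg in 0.1% HPMC. IV dose 3 mg/kg in 40% DMA/40% PEG/20% saline. Clearance, half-life, Vdss and oral bioavailability derived from the plasma profiles.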

[16] = Volume of distribution at steady state in Wistar rat at 10 mg/kg, po and 3 mg/kg, iv; assay type: ADME, organism-based; details: in vivo, read-out: Vdss; how it was run: as §7
[17] = Oral bioavailability in Wistar rat at 10 mg/kg; assay type: ADME, organism-based; details: in vivo; how it was run: as §7
[18] = Antitumor activity against human UKE1 cells xenografted in SCID mouse assessed as tumor growth inhibition at 10 mg/kg, po bid administered for 14 days measured on day 28; assay type: functional; details: read-out: TGI; how it was run: as §1

Chain of Non-receptor tyrosine-protein kinase TYK2 (Q9R117 whole entry, looked up): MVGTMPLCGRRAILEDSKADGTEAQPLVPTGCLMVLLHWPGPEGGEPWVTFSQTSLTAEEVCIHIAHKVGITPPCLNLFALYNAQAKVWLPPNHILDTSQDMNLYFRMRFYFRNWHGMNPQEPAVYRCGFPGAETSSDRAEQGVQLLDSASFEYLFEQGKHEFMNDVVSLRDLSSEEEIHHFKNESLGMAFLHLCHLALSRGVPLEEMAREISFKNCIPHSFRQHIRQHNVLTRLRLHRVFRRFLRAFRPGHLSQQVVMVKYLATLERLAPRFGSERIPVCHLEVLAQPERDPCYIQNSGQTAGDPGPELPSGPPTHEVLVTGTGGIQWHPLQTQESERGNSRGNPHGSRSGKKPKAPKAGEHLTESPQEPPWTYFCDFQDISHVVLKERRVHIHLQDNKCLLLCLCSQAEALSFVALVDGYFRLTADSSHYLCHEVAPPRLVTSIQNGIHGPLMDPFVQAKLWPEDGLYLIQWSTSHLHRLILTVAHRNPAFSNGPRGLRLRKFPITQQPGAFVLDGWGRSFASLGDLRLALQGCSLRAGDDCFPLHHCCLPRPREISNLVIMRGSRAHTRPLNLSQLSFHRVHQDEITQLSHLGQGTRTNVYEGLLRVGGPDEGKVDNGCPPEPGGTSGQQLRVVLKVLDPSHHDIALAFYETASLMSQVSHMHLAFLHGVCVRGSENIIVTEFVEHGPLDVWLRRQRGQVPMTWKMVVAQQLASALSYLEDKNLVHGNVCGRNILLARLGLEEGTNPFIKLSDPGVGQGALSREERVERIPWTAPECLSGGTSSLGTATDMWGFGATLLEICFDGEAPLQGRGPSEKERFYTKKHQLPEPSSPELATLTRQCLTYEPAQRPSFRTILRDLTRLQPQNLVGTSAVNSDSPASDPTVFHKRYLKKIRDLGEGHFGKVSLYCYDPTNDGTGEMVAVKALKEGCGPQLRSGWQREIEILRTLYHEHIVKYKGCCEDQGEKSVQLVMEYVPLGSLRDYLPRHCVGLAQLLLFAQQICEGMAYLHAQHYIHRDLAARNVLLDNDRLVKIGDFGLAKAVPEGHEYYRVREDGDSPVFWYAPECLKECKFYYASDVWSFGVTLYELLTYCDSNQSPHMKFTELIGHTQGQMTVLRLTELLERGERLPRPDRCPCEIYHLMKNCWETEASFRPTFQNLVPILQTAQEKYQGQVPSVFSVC
Chain of Non-receptor tyrosine-protein kinase TYK2 (Mus musculus) (Q9R117 whole entry): as the sequence (Q9R117 whole entry, looked up) above
Chain of Tyrosine-protein kinase Fgr (P09769 whole entry): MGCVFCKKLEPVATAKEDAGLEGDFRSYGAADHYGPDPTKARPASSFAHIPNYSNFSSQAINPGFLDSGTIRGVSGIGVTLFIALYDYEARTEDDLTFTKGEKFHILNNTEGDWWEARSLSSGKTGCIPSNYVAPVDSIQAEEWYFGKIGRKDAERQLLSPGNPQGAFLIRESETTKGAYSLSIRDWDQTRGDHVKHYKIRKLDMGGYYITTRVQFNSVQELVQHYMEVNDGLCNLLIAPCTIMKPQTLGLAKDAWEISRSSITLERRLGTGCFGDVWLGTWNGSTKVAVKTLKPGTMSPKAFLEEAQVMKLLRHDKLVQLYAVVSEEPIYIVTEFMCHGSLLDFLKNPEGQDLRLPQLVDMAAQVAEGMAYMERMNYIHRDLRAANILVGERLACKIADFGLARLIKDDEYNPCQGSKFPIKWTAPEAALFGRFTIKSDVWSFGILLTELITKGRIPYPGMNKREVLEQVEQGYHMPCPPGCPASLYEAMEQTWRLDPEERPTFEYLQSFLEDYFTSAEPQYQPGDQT
Chain of Tyrosine-protein kinase ABL1 (P00519 whole entry): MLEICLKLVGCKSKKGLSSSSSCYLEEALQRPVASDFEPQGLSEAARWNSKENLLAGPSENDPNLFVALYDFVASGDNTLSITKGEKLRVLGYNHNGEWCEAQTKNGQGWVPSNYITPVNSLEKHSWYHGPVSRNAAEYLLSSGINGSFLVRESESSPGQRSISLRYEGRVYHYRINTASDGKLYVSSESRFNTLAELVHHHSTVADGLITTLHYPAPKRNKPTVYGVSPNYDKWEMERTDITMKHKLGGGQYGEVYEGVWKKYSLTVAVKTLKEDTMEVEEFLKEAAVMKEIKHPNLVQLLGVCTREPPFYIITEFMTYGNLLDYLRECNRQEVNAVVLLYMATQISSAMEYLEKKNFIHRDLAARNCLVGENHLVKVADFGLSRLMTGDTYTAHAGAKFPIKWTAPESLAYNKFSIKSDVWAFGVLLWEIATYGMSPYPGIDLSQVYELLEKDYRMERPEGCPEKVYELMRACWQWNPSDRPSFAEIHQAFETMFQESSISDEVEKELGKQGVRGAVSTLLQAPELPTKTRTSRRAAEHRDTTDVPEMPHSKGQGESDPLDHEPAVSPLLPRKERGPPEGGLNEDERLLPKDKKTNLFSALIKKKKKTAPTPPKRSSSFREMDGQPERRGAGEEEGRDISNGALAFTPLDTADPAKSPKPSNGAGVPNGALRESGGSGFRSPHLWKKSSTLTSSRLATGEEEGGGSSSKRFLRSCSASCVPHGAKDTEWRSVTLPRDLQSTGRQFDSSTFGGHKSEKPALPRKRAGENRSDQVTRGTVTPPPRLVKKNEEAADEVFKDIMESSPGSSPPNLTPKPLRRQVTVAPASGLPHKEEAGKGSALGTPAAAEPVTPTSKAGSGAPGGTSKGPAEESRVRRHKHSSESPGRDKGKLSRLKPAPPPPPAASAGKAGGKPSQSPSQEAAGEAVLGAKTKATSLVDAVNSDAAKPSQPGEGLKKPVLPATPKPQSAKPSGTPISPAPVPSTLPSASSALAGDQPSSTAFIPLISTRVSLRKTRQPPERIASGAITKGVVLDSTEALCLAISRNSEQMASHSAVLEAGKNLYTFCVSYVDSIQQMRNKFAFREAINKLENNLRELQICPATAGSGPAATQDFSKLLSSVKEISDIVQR
Chain of LIM domain kinase 1 (P53667 whole entry, the tested form may be a part): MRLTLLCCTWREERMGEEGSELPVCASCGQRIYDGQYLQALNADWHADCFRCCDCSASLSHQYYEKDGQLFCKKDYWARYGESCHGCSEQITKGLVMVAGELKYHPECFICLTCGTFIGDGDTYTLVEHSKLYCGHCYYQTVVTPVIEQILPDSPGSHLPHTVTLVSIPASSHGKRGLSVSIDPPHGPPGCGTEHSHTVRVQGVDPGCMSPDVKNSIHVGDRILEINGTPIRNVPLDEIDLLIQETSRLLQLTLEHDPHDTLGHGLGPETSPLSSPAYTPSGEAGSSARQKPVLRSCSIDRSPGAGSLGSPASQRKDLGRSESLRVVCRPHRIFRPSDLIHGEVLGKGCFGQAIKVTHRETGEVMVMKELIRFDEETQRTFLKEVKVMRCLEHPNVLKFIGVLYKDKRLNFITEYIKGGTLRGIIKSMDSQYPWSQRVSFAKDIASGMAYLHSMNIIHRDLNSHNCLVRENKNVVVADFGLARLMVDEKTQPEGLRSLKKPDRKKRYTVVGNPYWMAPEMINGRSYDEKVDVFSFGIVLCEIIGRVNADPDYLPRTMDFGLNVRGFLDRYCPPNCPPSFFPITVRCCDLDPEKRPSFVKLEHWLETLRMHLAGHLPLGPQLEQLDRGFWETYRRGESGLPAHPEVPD
Chain of Casein kinase II subunit alpha (P68400 whole entry, the tested form may be a part): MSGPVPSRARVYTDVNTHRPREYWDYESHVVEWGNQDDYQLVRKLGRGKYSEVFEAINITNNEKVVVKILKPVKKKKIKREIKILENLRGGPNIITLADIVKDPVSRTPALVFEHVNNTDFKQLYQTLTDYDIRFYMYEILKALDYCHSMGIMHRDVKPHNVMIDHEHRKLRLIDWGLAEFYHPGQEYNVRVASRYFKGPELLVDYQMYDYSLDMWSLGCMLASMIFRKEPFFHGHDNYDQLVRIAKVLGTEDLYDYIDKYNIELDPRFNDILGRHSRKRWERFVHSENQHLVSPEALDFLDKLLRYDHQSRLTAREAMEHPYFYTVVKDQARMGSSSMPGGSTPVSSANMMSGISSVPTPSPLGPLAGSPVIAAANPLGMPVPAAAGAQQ
Chain of High affinity nerve growth factor receptor (P04629 whole entry): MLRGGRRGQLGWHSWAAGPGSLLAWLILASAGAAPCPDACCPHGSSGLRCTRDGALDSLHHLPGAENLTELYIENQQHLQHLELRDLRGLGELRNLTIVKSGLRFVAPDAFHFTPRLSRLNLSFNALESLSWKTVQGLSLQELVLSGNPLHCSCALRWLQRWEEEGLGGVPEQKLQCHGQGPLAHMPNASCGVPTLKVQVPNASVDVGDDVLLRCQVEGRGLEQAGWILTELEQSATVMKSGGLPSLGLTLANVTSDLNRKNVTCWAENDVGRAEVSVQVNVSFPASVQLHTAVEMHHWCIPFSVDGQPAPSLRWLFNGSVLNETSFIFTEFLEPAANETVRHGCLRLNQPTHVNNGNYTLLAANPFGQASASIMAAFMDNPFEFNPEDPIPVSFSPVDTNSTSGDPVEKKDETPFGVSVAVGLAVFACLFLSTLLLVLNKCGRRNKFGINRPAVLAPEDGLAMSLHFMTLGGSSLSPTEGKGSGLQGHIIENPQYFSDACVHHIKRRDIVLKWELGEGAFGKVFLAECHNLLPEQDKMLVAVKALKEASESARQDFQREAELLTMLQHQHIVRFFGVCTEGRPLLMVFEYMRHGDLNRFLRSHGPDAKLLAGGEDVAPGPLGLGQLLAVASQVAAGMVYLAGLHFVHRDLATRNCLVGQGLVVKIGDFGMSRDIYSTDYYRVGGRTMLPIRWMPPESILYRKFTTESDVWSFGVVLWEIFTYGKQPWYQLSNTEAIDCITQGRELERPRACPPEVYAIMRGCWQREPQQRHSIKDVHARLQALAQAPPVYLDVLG

C[C@H](Nc1nc(Nc2cn(C)cn2)c2cc[nH]c2n1)c1ncc(F)cn1
TGI (UKE1): Dose-dependent effect | inhibition in vivo at 3 mg/kg (Mus musculus [1]): 80% | inhibition (Mus musculus [2]): Active | inhibition [3]: Dose-dependent effect | IC50 [4]: 240 nM | inhibition [5]: Dose-dependent effect | IC50 [6]: 2000 nM | GI50 [7]: 1800 nM | IC50 [8]: > 30000 nM | IC50 (LIM domain kinase 1): 63 nM | IC50 [9]: 35 nM | IC50 [10]: 35 nM | IC50 [11]: 25 nM | IC50 [12]: 33 nM | IC50 [13]: 22 nM | Vd [14]: 1.9 L/kg | AUC (Canis familiaris): 45 µM·h | half-life [15]: 1.6 h | Vd [16]: 2.2 L/kg | bioavailability [17]: 64% | inhibition in vivo at 10 mg/kg [18]: 77%
